What was measured:
[1] = test system: Panel leukemia (Carcinoma cell lines); experiment: cells; settings: Homo sapiens, 48 h, read-out: INH
[2] = test system: Panel prostate (Carcinoma cell lines); experiment: Antiproliferative activity against human Panel prostate (Carcinoma cell lines) assessed as cell growth inhibition measured after 48 hrs by SRB assay
[3] = biological target: Homeodomain-interacting protein kinase 1 (Homo sapiens, UniProt Q86Z02); experiment: Inhibition of HIPK1 (unknown origin) incubated for 1 hr by qPCR analysis
Procedure, shortened: (§1)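 Competition binding assay. Kinases were either T7-phage-tagged (grown in an E. coli BL21-derived host) or expressed in HEK-293 cells and DNA-tagged. […] Bound kinase was eluted with non-biotinylated ligand and quantified by qPCR.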

[4] = test system: Panel colon (Carcinoma cell lines); experiment: Antiproliferative activity against human Panel colon (Carcinoma cell lines) assessed as cell growth inhibition measured after 48 hrs by SRB assay
MDA-MB-435 = experiment: Antiproliferative activity against human MDA-MB-435 cells assessed as cell growth inhibition measured after 48 hrs by SRB assay; settings: MDA-MB-435, 48 h
[5] = biological target: Mitogen-activated protein kinase 8 (Homo sapiens, UniProt P45983); experiment: Inhibition of MAPK8 (unknown origin) incubated for 1 hr by qPCR analysis
Procedure, shortened: as §1

UACC-62 = experiment: Antiproliferative activity against human UACC-62 cells assessed as total growth inhibition measured after 48 hrs by SRB assay; settings: UACC-62, 48 h
[6] = test system: Panel CNS (Carcinoma cell lines); experiment: Antiproliferative activity against human Panel CNS (Carcinoma cell lines) assessed as cell growth inhibition measured after 48 hrs by SRB assay
[7] = biological target: T1, Receptor-type tyrosine-protein kinase FLT3 (Homo sapiens, UniProt P36888); experiment: Inhibition of FLT3 (unknown origin) incubated for 1 hr by qPCR analysis
T1 sequence (P36888 whole entry): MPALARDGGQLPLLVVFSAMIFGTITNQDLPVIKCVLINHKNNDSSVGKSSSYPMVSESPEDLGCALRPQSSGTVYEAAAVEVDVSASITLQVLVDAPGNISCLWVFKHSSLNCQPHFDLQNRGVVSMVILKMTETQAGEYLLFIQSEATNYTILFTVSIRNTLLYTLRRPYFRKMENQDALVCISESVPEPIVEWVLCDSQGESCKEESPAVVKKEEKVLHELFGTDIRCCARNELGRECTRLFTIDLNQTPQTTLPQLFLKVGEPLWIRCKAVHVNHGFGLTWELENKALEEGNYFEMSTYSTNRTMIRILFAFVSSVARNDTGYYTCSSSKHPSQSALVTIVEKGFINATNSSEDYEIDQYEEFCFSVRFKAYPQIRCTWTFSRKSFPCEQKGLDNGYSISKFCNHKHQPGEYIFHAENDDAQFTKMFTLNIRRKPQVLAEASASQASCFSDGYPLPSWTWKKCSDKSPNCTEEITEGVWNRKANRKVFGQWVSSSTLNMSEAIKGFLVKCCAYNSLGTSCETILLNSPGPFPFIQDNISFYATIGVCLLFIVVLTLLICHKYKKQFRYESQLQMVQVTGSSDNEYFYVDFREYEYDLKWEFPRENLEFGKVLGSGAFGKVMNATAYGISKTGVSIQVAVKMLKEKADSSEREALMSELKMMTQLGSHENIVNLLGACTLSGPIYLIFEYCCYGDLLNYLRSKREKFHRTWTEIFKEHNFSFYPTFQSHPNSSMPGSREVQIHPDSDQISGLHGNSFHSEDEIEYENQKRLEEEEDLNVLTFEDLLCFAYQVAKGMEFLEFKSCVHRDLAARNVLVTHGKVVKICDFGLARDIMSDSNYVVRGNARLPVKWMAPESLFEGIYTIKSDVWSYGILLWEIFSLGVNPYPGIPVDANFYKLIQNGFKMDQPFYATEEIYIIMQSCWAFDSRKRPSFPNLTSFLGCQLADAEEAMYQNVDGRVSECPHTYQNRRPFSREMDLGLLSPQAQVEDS
Procedure, shortened: as §1

LOX IMVI = experiment: Antiproliferative activity against human LOX IMVI cells assessed as cell growth inhibition measured after 48 hrs by SRB assay
SK-MEL-2 [8] = experiment: Antiproliferative activity against human SK-MEL-2 cells assessed as cell growth inhibition measured after 48 hrs by SRB assay; settings: SK-MEL-2, 48 h
[9] = biological target: Fibroblast growth factor receptor 1 (Homo sapiens, UniProt P11362); experiment: Inhibition of FGFR1 (unknown origin) incubated for 1 hr by qPCR analysis
Malme-3M [10] = experiment: Antiproliferative activity against human Malme-3M cells assessed as total growth inhibition measured after 48 hrs by SRB assay
[11] = biological target: Serine/threonine-protein kinase B-raf (Homo sapiens, UniProt P15056, V600E); experiment: Inhibition of human BRAF V600E mutant using myelin basic protein as substrate in presence of [gamma-33P]ATP incubated for 40 mins by scintillation counting method
Procedure, shortened: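 Radiometric kinase assay run at Reaction Biology. Kinase (5−10 mU) in 25 mM Tris pH 7.5, 0.02 mM EGTA, 10 mM magnesium acetate with 0.66 mg/mL myelin basic protein and [γ-33P]ATP at 1 μM ATP. Reaction started with Mg-ATP and run 40 min at room temperature, then stopped with 3% phosphoric acid. Spotted on P30 filtermat, washed, scintillation counted.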

[12] = Cytotoxicity against human L132 cells assessed as cell growth inhibition incubated for 48 hrs by MTT assay; type: toxicity, cell-based
Malme-3M [13] = experiment: Antiproliferative activity against human Malme-3M cells assessed as cell growth inhibition measured after 48 hrs by SRB assay
UACC-257 = experiment: Antiproliferative activity against human UACC-257 cells assessed as total growth inhibition measured after 48 hrs by SRB assay; settings: UACC-257, 48 h
[14] = biological target: BDNF/NT-3 growth factors receptor (Homo sapiens, UniProt Q16620); experiment: Inhibition of NTRK2 (unknown origin) incubated for 1 hr by qPCR analysis
[15] = test system: Panel melanoma (Carcinoma cell lines); experiment: cells; settings: Homo sapiens, 48 h, read-out: INH
SK-MEL-2 [16] = experiment: Antiproliferative activity against human SK-MEL-2 cells assessed as total growth inhibition measured after 48 hrs by SRB assay; settings: SK-MEL-2, 48 h
[17] = test system: Panel CNS (Carcinoma cell lines); experiment: cells; settings: Homo sapiens, 48 h, read-out: INH
[18] = biological target: Serine/threonine-protein kinase/endoribonuclease IRE1 (Homo sapiens, UniProt O75460); experiment: Inhibition of ERN1 (unknown origin) incubated for 1 hr by qPCR analysis
Procedure, shortened: as §1

SK-MEL-5 = experiment: Antiproliferative activity against human SK-MEL-5 cells assessed as cell growth inhibition measured after 48 hrs by SRB assay; settings: SK-MEL-5, 48 h
[19] = test system: Panel breast (Carcinoma cell lines); experiment: Antiproliferative activity against human Panel breast (Carcinoma cell lines) assessed as cell growth inhibition measured after 48 hrs by SRB assay
[20] = biological target: Tyrosine-protein kinase ABL1 (Homo sapiens, UniProt P00519); experiment: Inhibition of ABL1 (unknown origin) incubated for 1 hr by qPCR analysis
[21] = biological target: Mitogen-activated protein kinase 14 (Homo sapiens, UniProt Q16539); experiment: Inhibition of MAPK14 (unknown origin) incubated for 1 hr by qPCR analysis
Procedure, shortened: as §1

Sequence of Serine/threonine-protein kinase/endoribonuclease IRE1 (O75460 whole entry): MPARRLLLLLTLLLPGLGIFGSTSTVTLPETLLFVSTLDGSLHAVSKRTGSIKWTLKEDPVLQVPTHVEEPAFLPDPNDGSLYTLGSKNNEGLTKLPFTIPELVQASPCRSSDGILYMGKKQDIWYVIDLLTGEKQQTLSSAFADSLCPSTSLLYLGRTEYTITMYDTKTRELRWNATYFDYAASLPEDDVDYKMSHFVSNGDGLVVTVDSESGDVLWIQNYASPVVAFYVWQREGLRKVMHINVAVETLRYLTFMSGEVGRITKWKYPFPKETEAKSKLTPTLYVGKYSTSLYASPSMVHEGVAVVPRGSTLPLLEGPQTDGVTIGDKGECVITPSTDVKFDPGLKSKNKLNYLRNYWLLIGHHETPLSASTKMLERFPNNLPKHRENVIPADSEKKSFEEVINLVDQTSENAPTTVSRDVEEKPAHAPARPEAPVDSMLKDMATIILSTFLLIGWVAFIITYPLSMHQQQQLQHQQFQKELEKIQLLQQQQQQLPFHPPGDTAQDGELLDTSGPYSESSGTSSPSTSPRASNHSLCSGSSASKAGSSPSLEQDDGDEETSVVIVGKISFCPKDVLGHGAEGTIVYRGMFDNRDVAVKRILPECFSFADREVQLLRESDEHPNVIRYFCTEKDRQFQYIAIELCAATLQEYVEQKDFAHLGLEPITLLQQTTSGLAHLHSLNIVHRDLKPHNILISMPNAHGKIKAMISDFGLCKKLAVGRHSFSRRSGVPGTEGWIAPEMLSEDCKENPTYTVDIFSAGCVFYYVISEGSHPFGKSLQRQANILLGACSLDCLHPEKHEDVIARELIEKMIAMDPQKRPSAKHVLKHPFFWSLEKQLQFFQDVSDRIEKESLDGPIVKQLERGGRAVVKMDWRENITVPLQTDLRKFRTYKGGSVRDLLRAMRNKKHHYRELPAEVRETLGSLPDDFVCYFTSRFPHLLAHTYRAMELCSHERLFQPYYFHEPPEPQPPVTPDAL
Sequence of Tyrosine-protein kinase ABL1 (P00519 whole entry): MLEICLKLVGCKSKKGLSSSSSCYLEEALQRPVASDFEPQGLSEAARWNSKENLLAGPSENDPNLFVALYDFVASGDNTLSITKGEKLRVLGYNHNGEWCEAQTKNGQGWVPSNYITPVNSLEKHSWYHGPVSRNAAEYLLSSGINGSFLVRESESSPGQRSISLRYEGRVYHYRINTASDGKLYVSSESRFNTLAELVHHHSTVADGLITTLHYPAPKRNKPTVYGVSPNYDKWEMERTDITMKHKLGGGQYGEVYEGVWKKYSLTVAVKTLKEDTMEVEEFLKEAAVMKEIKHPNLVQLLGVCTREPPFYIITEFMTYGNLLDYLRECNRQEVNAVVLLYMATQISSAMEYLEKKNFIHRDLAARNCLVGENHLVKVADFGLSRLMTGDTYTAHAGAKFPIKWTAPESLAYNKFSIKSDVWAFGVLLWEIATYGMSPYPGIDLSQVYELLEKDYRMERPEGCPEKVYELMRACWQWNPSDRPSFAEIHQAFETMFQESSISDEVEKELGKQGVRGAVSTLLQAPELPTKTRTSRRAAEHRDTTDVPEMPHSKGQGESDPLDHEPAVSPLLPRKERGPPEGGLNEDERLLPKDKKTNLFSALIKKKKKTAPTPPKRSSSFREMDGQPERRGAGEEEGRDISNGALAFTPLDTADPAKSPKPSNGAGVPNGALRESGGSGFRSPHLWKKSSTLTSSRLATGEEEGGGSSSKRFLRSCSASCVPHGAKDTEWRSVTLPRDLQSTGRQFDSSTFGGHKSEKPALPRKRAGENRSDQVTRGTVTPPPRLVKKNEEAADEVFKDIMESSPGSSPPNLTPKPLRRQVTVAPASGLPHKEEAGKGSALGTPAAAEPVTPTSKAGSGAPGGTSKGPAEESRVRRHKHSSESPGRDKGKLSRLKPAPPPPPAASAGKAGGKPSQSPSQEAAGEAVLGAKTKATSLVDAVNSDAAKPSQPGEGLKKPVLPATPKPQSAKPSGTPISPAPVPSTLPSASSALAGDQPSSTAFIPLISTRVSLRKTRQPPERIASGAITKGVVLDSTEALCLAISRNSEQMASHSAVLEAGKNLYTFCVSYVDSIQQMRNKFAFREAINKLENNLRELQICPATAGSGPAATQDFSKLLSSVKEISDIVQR
Sequence of Fibroblast growth factor receptor 1 (P11362 whole entry): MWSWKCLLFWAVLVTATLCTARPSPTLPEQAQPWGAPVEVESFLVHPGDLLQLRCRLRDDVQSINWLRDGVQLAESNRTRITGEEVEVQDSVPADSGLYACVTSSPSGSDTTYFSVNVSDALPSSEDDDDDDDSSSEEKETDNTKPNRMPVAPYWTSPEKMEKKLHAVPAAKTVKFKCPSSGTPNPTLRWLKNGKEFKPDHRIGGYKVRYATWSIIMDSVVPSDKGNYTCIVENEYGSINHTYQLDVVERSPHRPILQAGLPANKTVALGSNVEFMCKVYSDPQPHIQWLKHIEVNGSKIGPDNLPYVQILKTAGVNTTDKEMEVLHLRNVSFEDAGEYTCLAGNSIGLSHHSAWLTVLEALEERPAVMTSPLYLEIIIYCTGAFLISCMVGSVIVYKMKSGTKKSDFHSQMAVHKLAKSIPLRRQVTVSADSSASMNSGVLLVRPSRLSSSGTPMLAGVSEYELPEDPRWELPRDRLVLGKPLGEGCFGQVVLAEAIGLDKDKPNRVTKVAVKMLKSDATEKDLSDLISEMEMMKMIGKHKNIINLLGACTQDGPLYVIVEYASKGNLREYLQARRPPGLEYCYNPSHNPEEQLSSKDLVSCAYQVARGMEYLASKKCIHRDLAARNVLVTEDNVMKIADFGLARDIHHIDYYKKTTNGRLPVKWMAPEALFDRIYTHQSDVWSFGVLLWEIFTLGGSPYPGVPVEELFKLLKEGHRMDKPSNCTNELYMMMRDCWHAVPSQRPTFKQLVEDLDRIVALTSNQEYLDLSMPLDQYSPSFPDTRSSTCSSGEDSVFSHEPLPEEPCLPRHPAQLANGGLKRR
Sequence of Mitogen-activated protein kinase 14 (Q16539 whole entry): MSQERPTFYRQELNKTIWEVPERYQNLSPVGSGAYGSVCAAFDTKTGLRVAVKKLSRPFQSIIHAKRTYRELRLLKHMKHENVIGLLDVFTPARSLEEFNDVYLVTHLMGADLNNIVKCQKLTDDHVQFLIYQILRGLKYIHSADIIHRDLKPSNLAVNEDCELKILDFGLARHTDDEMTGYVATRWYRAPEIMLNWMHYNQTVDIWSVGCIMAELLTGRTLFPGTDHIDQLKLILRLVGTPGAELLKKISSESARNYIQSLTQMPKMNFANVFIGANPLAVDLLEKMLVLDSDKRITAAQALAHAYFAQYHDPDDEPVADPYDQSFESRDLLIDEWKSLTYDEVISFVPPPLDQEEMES
Sequence of Homeodomain-interacting protein kinase 1 (Q86Z02 whole entry): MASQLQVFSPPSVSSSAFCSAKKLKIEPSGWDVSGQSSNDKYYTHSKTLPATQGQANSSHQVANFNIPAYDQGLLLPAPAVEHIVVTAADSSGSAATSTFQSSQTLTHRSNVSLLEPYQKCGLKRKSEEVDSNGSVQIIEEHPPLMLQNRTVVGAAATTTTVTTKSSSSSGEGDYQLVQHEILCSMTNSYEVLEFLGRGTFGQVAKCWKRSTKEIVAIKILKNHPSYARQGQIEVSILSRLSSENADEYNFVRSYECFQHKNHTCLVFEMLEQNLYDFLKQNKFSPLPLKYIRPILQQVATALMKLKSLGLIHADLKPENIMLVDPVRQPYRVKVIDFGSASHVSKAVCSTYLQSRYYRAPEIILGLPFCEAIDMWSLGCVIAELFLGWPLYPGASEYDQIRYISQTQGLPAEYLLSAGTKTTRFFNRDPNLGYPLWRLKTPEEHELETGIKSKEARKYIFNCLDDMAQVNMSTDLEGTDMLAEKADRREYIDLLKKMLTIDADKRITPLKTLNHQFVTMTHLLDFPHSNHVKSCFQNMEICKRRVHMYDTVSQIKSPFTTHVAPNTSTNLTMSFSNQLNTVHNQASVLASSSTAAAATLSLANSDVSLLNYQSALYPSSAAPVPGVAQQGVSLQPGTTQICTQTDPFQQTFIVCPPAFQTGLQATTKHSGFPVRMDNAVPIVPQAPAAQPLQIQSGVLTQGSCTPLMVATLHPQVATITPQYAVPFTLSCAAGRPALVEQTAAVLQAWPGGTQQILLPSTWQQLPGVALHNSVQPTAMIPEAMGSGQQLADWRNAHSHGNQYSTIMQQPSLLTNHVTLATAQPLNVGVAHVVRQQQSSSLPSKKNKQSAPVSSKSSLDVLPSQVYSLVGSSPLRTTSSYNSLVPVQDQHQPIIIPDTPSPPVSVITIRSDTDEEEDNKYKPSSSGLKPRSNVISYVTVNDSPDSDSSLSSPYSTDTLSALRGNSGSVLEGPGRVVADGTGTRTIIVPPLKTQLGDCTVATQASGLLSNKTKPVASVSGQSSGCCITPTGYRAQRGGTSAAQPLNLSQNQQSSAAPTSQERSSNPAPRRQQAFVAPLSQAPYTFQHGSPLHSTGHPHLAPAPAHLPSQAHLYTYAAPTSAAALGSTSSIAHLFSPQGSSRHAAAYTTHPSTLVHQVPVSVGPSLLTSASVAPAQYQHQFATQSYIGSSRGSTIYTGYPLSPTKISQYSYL
Sequence of Mitogen-activated protein kinase 8 (P45983 whole entry): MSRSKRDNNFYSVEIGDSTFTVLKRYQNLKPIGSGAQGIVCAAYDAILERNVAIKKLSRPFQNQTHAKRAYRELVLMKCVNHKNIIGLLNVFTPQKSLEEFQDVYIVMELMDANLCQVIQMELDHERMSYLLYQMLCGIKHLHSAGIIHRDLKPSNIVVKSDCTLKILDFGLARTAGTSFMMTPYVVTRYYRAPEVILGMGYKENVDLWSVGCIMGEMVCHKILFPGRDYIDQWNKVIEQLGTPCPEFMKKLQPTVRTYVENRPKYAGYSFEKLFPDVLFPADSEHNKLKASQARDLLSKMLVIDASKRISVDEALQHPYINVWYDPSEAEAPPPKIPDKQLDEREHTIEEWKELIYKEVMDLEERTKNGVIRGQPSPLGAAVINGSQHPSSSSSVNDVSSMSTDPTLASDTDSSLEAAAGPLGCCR

In the case of `O=S(=O)(NCCCNc1nccc(-c2c(-c3cccc(O)c3)nc3sccn23)n1)c1cccc(F)c1`, the inhibition at 10 µM [1] is reported as 93.8%, the IC50 [2] is reported as 2380 nM and the IC50 [3] is reported as 4880 nM. The IC50 [4] was 3020 nM, the IC50 (MDA-MB-435) was 2000 nM and the IC50 [5] was 1870 nM. It also gave a TGI (UACC-62) of 2730 nM, an IC50 [6] of 3190 nM and an IC50 [7] of 1480 nM. The IC50 (LOX IMVI) was 1910 nM, the IC50 (SK-MEL-2 [8]) was 2320 nM and the IC50 [9] was 10600 nM. It also gave a TGI (Malme-3M [10]) of 7860 nM, an IC50 [11] of 0.98 nM and an IC50 at 48 h [12] of 56300 nM. The IC50 (Malme-3M [13]) was 2600 nM, the TGI (UACC-257) was > 100000 nM and the IC50 [14] was 10300 nM. The inhibition at 10 µM [15] was 101%, the TGI (SK-MEL-2 [16]) was 6570 nM and the inhibition at 10 µM [17] was 83.1%. For the same compound, the IC50 [18] was 10200 nM, the IC50 (SK-MEL-5) was 1060 nM and the IC50 [19] was 2410 nM. It also gave an IC50 [20] of 13600 nM and an IC50 [21] of 1780 nM.
